Key:
[1] = test system: PC-3; assay: Growth inhibition of human PC3 cells after 48 hrs by sulforhodamine B assay; type: functional; conditions: PC-3, 48 h
[2] = test system: ACHN; assay: Growth inhibition of human ACHN cells after 48 hrs by sulforhodamine B assay; type: functional
Outline: (§1)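 NCI 60-cell-line screen. Compounds tested at five 10-fold dilutions from 10^-4 to 10^-8 M. Cells exposed for the last 48 h of a 72 h incubation, growth estimated by sulforhodamine B protein assay. GI50 is the concentration giving 50% growth inhibition. Values beyond the tested range are expressed as greater or lesser than the extreme concentration.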

[3] = test system: K562; assay: Growth inhibition of human K562 cells after 48 hrs by sulforhodamine B assay; type: functional; conditions: K562, 48 h; outline: as §1
[4] = test system: DU-145; assay: Growth inhibition of human DU145 cells after 48 hrs by sulforhodamine B assay; type: functional; conditions: DU-145, 48 h; outline: as §1
[5] = test system: MCF7; assay: Growth inhibition of human MCF7 cells after 48 hrs by sulforhodamine B assay; type: functional; conditions: MCF7, 48 h; outline: as §1
[6] = test system: KM12; assay: Growth inhibition of human KM12 cells after 48 hrs by sulforhodamine B assay; type: functional; conditions: KM12, 48 h; outline: as §1
[7] = test system: MDA-MB-468; assay: Growth inhibition of human MDA-MB-468 cells after 48 hrs by sulforhodamine B assay; type: functional; conditions: MDA-MB-468, 48 h; outline: as §1
[8] = test system: SF-268; assay: Growth inhibition of human SF268 cells after 48 hrs by sulforhodamine B assay; type: functional; conditions: SF-268, 48 h
[9] = test system: HL-60(TB); assay: Growth inhibition of human HL-60(TB) cells after 48 hrs by sulforhodamine B assay; type: functional; conditions: HL-60, 48 h
Outline: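 NCI 60-cell-line screen, HL-60(TB) included. Compound given at five 10-fold dilutions from 10^-4 to 10^-8 M. Cells exposed for the last 48 h of a 72 h incubation. Growth or viability estimated by sulforhodamine B protein assay. GI50 is the concentration giving 50% growth inhibition. Values outside the tested range are reported as greater or less than the highest or lowest concentration.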

[10] = Growth inhibition of human COLO205 cells after 48 hrs by sulforhodamine B assay; type: functional; conditions: COLO 205, 48 h; outline: as §1
[11] = test system: U-251; assay: Growth inhibition of human U251 cells after 48 hrs by sulforhodamine B assay; type: functional; conditions: U-251, 48 h
[12] = test system: NCI-H460; assay: Growth inhibition of human NCI-H460 cells after 48 hrs by sulforhodamine B assay; type: functional; conditions: NCI-H460, 48 h; outline: as §1
[13] = Growth inhibition of human EKVX cells after 48 hrs by sulforhodamine B assay; type: functional; outline: as §1
[14] = Growth inhibition of human HOP92 cells after 48 hrs by sulforhodamine B assay; type: functional; conditions: HOP-92, 48 h; outline: as §1
[15] = test system: NCI-H322M; assay: Growth inhibition of human NCI-H322M cells after 48 hrs by sulforhodamine B assay; type: functional; outline: as §1
[16] = test system: Malme-3M; assay: Growth inhibition of human MALME-3M cells after 48 hrs by sulforhodamine B assay; type: functional; outline: as §1
[17] = test system: SNB-19; assay: Growth inhibition of human SNB19 cells after 48 hrs by sulforhodamine B assay; type: functional; conditions: SNB-19, 48 h
[18] = Growth inhibition of human LOXIMVI cells after 48 hrs by sulforhodamine B assay; type: functional; conditions: LOX IMVI; outline: as §1
[19] = test system: CAKI-1; assay: Growth inhibition of human CAKI-1 cells after 48 hrs by sulforhodamine B assay; type: functional; conditions: CAKI-1, 48 h; outline: as §1
[20] = Growth inhibition of human BT549 cells after 48 hrs by sulforhodamine B assay; type: functional; conditions: BT-549, 48 h; outline: as §1
[21] = test system: UO-31; assay: Growth inhibition of human UO31 cells after 48 hrs by sulforhodamine B assay; type: functional; conditions: UO-31, 48 h
[22] = test system: SK-MEL-28; assay: Growth inhibition of human SK-MEL-28 cells after 48 hrs by sulforhodamine B assay; type: functional; conditions: SK-MEL-28, 48 h
[23] = test system: NCI-H23; assay: Growth inhibition of human NCI-H23 cells after 48 hrs by sulforhodamine B assay; type: functional; conditions: NCI-H23, 48 h; outline: as §1
[24] = test system: NCI-H522; assay: Growth inhibition of human NCI-H522 cells after 48 hrs by sulforhodamine B assay; type: functional; conditions: NCI-H522, 48 h; outline: as §1
[25] = test system: M14; assay: Growth inhibition of human M14 cells after 48 hrs by sulforhodamine B assay; type: functional; conditions: M14, 48 h; outline: as §1
[26] = test system: HCT-116; assay: Growth inhibition of human HCT116 cells after 48 hrs by sulforhodamine B assay; type: functional; conditions: HCT-116, 48 h; outline: as §1
[27] = test system: SK-OV-3; assay: Growth inhibition of human SKOV3 cells after 48 hrs by sulforhodamine B assay; type: functional; conditions: SK-OV-3, 48 h
[28] = Growth inhibition of human SF295 cells after 48 hrs by sulforhodamine B assay; type: functional; conditions: SF-295, 48 h
[29] = test system: SW-620; assay: Growth inhibition of human SW620 cells after 48 hrs by sulforhodamine B assay; type: functional; conditions: SW-620, 48 h
[30] = test system: MDA-MB-231; assay: Growth inhibition of human MDA-MB-231 cells after 48 hrs by sulforhodamine B assay; type: functional; conditions: MDA-MB-231, 48 h; outline: as §1
[31] = test system: T47D; assay: Growth inhibition of human T47D cells after 48 hrs by sulforhodamine B assay; type: functional
[32] = Growth inhibition of human MOLT4 cells after 48 hrs by sulforhodamine B assay; type: functional; conditions: MOLT-4, 48 h; outline: as §1
[33] = test system: HT-29; assay: Growth inhibition of human HT-29 cells after 48 hrs by sulforhodamine B assay; type: functional; conditions: HT-29, 48 h; outline: as §1
[34] = test system: HOP-62; assay: Growth inhibition of human HOP62 cells after 48 hrs by sulforhodamine B assay; type: functional; conditions: HOP-62, 48 h; outline: as §1
[35] = test system: MDA-MB-435; assay: Growth inhibition of human MDA-MB-435 cells after 48 hrs by sulforhodamine B assay; type: functional; conditions: MDA-MB-435, 48 h; outline: as §1
[36] = test system: SN12C; assay: Growth inhibition of human SN12C cells after 48 hrs by sulforhodamine B assay; type: functional
[37] = test system: OVCAR-4; assay: Growth inhibition of human OVCAR4 cells after 48 hrs by sulforhodamine B assay; type: functional; conditions: OVCAR-4, 48 h; outline: as §1
[38] = Growth inhibition of human NCI-ADR-RES cells after 48 hrs by sulforhodamine B assay; type: functional; outline: as §1
[39] = Growth inhibition of human RPMI8226 cells after 48 hrs by sulforhodamine B assay; type: functional; conditions: RPMI-8226, 48 h
[40] = test system: MT4; assay: Antiproliferative activity against human MT4 cells after 96 hrs by MTT assay; type: functional, cell-based; conditions: MT4, 96 h
Outline: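 Exponentially growing MT-4 cells (CD4+ human T-cells carrying integrated HTLV-1 genome), seeded at 1×10^5 cells/mL in RPMI-1640 with 10% FCS and antibiotics. Serial dilutions of compound (DMSO stock 100 mM, diluted in medium), 37 °C, 5% CO₂, 96 h. Viability read by MTT. 50% inhibition versus untreated controls by linear regression. Mean ± SD of three independent determinations.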

[41] = test system: SK-MEL-2; assay: Growth inhibition of human SK-MEL-2 cells after 48 hrs by sulforhodamine B assay; type: functional; conditions: SK-MEL-2, 48 h
[42] = test system: OVCAR-5; assay: Growth inhibition of human OVCAR5 cells after 48 hrs by sulforhodamine B assay; type: functional; conditions: OVCAR-5, 48 h

CC(=O)/C(=C\c1c(-c2ccccc2)[nH]c2ccccc12)S(=O)(=O)c1ccccc1
GI50 [1]: 2500 nM | GI50 [2]: 1800 nM | GI50 [3]: 442 nM | GI50 [4]: 3000 nM | GI50 [5]: 945 nM | GI50 [6]: 1000 nM | GI50 [7]: 1700 nM | GI50 [8]: 3.4 µM | GI50 [9]: 1700 nM | GI50 [10]: 1700 nM | GI50 [11]: 1200 nM | GI50 [12]: 1100 nM | GI50 [13]: 3.3 µM | GI50 [14]: 5.9 µM | GI50 [15]: 6.1 µM | GI50 [16]: 2100 nM | GI50 [17]: 6.1 µM | GI50 [18]: 1400 nM | GI50 [19]: 2400 nM | GI50 [20]: 1900 nM | GI50 [21]: 1600 nM | GI50 [22]: 2000 nM | GI50 [23]: 1600 nM | GI50 [24]: 1300 nM | GI50 [25]: 521 nM | GI50 [26]: 754 nM | GI50 [27]: 2900 nM | GI50 [28]: 2400 nM | GI50 [29]: 778 nM | GI50 [30]: 1700 nM | GI50 [31]: 1400 nM | GI50 [32]: 1600 nM | GI50 [33]: 589 nM | GI50 [34]: 1200 nM | GI50 [35]: 295 nM | GI50 [36]: 1900 nM | GI50 [37]: 3.7 µM | GI50 [38]: 520 nM | GI50 [39]: 2200 nM | EC50 [40]: 400 nM | GI50 [41]: 1400 nM | GI50 [42]: 2000 nM
